Screening data deposited in PubChem BioAssay by The Scripps Research Institute Molecular Screening Center.
Shown are actives, neighbours in structure and some others; about 2.5% of the full set was active somewhere.
TCR-CD3 inh – inhibitors of human TCR-CD3 interaction, primary screen, biochemical, fluorescence, TAMRA-labeled TCR probe; inhibition, % at 9.4 µM; 360,000 compounds, 0.37% hits; AID 651800, 2012; in the data active = inhibition above about 19%;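 note: recombinant mutant TCR 2C K166C tagged with TAMRA read by polarization; 0% = receptor in buffer alone and 100% = receptor with positive control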
mABHD4 FP – ABHD4 inhibitors, primary screen, biochemical, fluorescence polarization, mouse. AID 720543, 2013. purified mABHD4, FP-Rh probe fluorescence polarization. (Lyso)-N-acylphosphatidylethanolamine lipase (Mus musculus), Q8VD66. inhibition, % at 8.92 µM. 370,000 compounds, 0.54% hits;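 active = inhibition exceeding the mean over every tested compound plus 3 SD, cut at about 30% in these data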;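 note: 0% = plate median of compound wells and 100% = S159A mutant with DMSO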
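System: mouse ABHD4 enzyme, wild type / Medium: HEPES pH 7.0, NaCl, Pluronic buffer / Reagent: FP-Rh activity-based fluorescent probe / Control set: S159A mutant high control, sample median low control / Detection: fluorescence polarization with parallel and perpendicular emission, 525/598 nm / Schedule: 45 min + 60 min at 25 °C / Compound dosing: 8.92 µM, single dose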
HTRA1 inh – HTRA1 serine protease inhibitors, primary screen, biochemical, fluorescence polarization, HTS; recombinant HTRA1, FP-rhodamine activity-based probe; inhibition, % at 5.96 µM; 340,000 compounds, 0.5% hits; AID 504803, 2011; in the data active = inhibition above about 36%;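 note: 0% = enzyme with DMSO and 100% = wells lacking enzyme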
Target sequence (Q92743 whole entry, looked up): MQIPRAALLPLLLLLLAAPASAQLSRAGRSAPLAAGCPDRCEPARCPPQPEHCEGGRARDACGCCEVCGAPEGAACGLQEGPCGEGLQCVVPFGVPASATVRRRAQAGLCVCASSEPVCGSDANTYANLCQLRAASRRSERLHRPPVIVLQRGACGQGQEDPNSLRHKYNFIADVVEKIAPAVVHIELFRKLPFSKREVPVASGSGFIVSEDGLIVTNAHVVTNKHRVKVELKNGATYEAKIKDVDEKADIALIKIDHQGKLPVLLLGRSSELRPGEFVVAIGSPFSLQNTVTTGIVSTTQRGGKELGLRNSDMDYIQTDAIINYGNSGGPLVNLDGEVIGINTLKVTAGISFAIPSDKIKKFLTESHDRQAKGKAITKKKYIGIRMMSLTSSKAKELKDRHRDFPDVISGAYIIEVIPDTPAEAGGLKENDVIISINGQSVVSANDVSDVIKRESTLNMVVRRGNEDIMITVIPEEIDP
SIAE primary – human SIAE inhibitors, primary screen, biochemical, fluorescence polarization, FP-Rh probe, 1536-well HTS; inhibition, % at 9.66 µM; 370,000 compounds, 0.69% hits; Sialate O-acetylesterase (Homo sapiens), Q9HAT2; AID 1053197, 2014; SIAE FP-Rh probe binding;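 active = inhibition above a cutoff: mean of compounds within the control limits plus 3 SD of those, cut at about 17% in these data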;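 note: 0% = plate median of compound wells and 100% = probe without SIAE protein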
PRMT1 FP inh – PRMT1 methyltransferase inhibitors, primary screen, biochemical, fluorescence polarization. 370,000 compounds, 1.3% hits. Protein arginine N-methyltransferase 1 (Homo sapiens), Q99873. inhibition, % at 2.79 µM. recombinant PRMT1, activity-based probe fluorescence polarization. AID 652257, 2013;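 active = inhibition above about 21% made by adding two undisclosed values, limit read from the data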
An asterisk follows results filed as active.

How did CCOC(=O)N1CCN(C(=O)C[C@H]2C[C@@]3(C(=O)OC)C(=C[C@H](C(C)(C)C)O[C@@H]3C)N(Cc3ccc4c(c3)OCO4)C2=O)CC1 do in these assays?
TCR-CD3 inh: 0; mABHD4 FP: 1; SIAE primary: 1; PRMT1 FP inh: -5

How did CC(C)CCNC(=O)C12CN(Cc3ccccc3)CC1C(c1ccc([N+](=O)[O-])cc1)=NO2 (stereo unspecified) do in these assays?
TCR-CD3 inh: 1; mABHD4 FP: -9; HTRA1 inh: -14; SIAE primary: 5; PRMT1 FP inh: 22*

How did O=C(OCc1cn(Cc2ccc(F)cc2)nn1)N1CCCC1 do in these assays?
mABHD4 FP: -7; SIAE primary: -2; PRMT1 FP inh: 6

How did NC(=O)c1c(NC(NC(=O)c2ccco2)C(=O)c2ccc(Cl)cc2)sc2c1CCCC2 (stereo unspecified) do in these assays?
TCR-CD3 inh: 3; mABHD4 FP: 7; HTRA1 inh: 9; SIAE primary: 10; PRMT1 FP inh: 24*

How did O=C1CCCC2=C1C(c1ccco1)Nc1ccc3ccccc3c12 (stereo unspecified) do in these assays?
TCR-CD3 inh: 11; mABHD4 FP: 25; HTRA1 inh: 15; SIAE primary: 4; PRMT1 FP inh: 44*

How did CC(C)C[C@H]1CN([C@@H](Cc2ccccc2)CN2CCC[C@H]2CN2C(=O)C(=O)NC[C@@H]2Cc2ccccc2)C(=O)C(=O)N1CC1CCCCCC1 do in these assays?
TCR-CD3 inh: -5; mABHD4 FP: 6; SIAE primary: 3; PRMT1 FP inh: -1

What do the screens show for `C=CCN=Cc1sc2ccc(OCC)cc2c1O`?
TCR-CD3 inh: 5; mABHD4 FP: 1; SIAE primary: -3; PRMT1 FP inh: 24*

Results for Cc1ccc2c(c1)-c1c(cnn1CC(=O)NC(C)CCc1ccco1)CO2 (stereo unspecified) ?
TCR-CD3 inh: -3; mABHD4 FP: -3; HTRA1 inh: -14; SIAE primary: 2; PRMT1 FP inh: 23*

How did CC(=O)c1ccc(NC(=O)c2cccc(N3C(=O)c4ccccc4C3=O)c2)cc1 do in these assays?
HTRA1 inh: -3

How did Cc1cc(-c2csc(NCc3ccccc3)n2)c(C)n1C do in these assays?
HTRA1 inh: 37*

What do the screens show for `O=C(CSCc1ccc(Cl)cc1)NCCSCc1ccco1`?
TCR-CD3 inh: 2; mABHD4 FP: -12; HTRA1 inh: -2; SIAE primary: -2; PRMT1 FP inh: 23*

What do the screens show for `O=c1c(-c2ccc(O)cc2)coc2cc(OC3OC(CO)C(O)C(O)C3O)cc(O)c12` (stereo unspecified)?
TCR-CD3 inh: 0; mABHD4 FP: -1; HTRA1 inh: -14; SIAE primary: 11; PRMT1 FP inh: -2

What do the screens show for `Cc1ccc(C2=Nc3ccccc3SC(c3cccc([N+](=O)[O-])c3)C2)cc1` (stereo unspecified)?
TCR-CD3 inh: -3; mABHD4 FP: 5; HTRA1 inh: -16; SIAE primary: 5; PRMT1 FP inh: 76*

What do the screens show for `C=CCOc1ccccc1C(=O)/C=C1/C(=O)Nc2ccccc21`?
TCR-CD3 inh: 1; mABHD4 FP: 11; HTRA1 inh: -4; SIAE primary: 2; PRMT1 FP inh: 23*

What do the screens show for `CC(=O)Nc1ccc(SC[C@H](C)CN2CC[C@H](C(C)(C)C)CCC2=O)cc1`?
TCR-CD3 inh: 7; mABHD4 FP: -5; HTRA1 inh: -10; SIAE primary: 4; PRMT1 FP inh: 24*

Results for COc1ccc(C(=S)N2CCN(c3ccccc3Cl)CC2)cc1OC ?
TCR-CD3 inh: 1; mABHD4 FP: 4; HTRA1 inh: -18; SIAE primary: -3; PRMT1 FP inh: 4

Results for O=C(NCc1ccc(C(=O)NC2CCCC2)cc1)c1cccc(Br)c1 ?
mABHD4 FP: -7; SIAE primary: -6; PRMT1 FP inh: -1

What do the screens show for `COC(=O)C1=C(C)NC(C)=C(C(=O)OC)C1c1cn(-c2ccccc2)nc1-c1ccco1`?
TCR-CD3 inh: -2; mABHD4 FP: -25; HTRA1 inh: -28; SIAE primary: -9; PRMT1 FP inh: 31*

What do the screens show for `Cc1cc(NC(=S)Nc2cccc3ccccc23)n[nH]1`?
TCR-CD3 inh: 3; mABHD4 FP: 4; HTRA1 inh: -3; SIAE primary: 2; PRMT1 FP inh: 23*
